The source of these data is ChEMBL document CHEMBL1125516, “TSAO analogues. Stereospecific synthesis and anti-HIV-1 activity of 1-[2',5'-bis-O-(tert-butyldimethylsilyl)-beta-D-ribofuranosyl]-3'-spiro -5''- (4''-amino-1'',2''-oxathiole 2'',2''-dioxide) pyrimidine and pyrimidine-modified nucleosides” (J Med Chem, 1992).

Where only a bound is given, the exact number is not on record here.

Assay [1] relates to MT4. In words: Concentration required to inhibit HIV-1 induced cytopathicity in MT-4 cells by 50%. Format: functional, cell-based. To be noted: Homo sapiens. The gist of the method:
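HIV-1 IIIB-infected human MT-4 cells (HTLV-1-transformed), 5 x 10^5 cells/mL, infected at 100 CCID50 per mL of cell suspension, then mixed with compound dilutions. After 5 days, viable cells were counted by trypan blue staining in a blood-cell-counting chamber. EC50 is the concentration […]. Values are means of at least three to five independent experiments.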

Assay [2] is described as follows: Selectivity index was defined as the ratio of CC50 to EC50. It counts as functional. In short, it runs like this: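 The ratio is CC50/EC50. Both come from MT-4 cells at 5 × 10^5 cells/mL, mixed 1:1 with compound dilutions for 5 days, with viable cells counted by trypan blue. EC50 used cells infected with HIV-1 (IIIB) at 100 CCID50 per mL. CC50 used mock-infected cells. […] Values are means of three to five experiments.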

Assay [3] deals with MT4. In words: Cytotoxic concentration required to reduce MT-4 cell viability by 50%. Format: functional. Particulars: Homo sapiens. The gist of the method: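 MT-4 cells (HTLV-1-transformed human T-lymphocytes) at 5 × 10^5 cells/mL were mock-infected and mixed 1:1 with serial dilutions of compound. After 5 days, viable cells were counted by trypan blue exclusion in a blood-cell-counting chamber. CC50 is the concentration reducing viable cell number by 50%. Values are means of at least three to five independent experiments.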

Take `C=CCn1c(=O)c(C)cn([C@@H]2O[C@H](CO[Si](C)(C)C(C)(C)C)[C@@]3(OS(=O)(=O)C=C3N)[C@H]2O[Si](C)(C)C(C)(C)C)c1=O`: a half-maximal effect with MT4 [1] (EC50) was put at 0.233 µM. The Selectivity index in assay [2] was over 1420.
Turning to `CCn1c(=O)c(C)cn([C@@H]2O[C@H](CO[Si](C)(C)C(C)(C)C)[C@@]3(OS(=O)(=O)C=C3N)[C@H]2O[Si](C)(C)C(C)(C)C)c1=O`, in the assay on MT4 [1], the concentration for a half-maximal effect (EC50) (commonly the concentration needed to bring the measured effect to its halfway point) is 0.123 µM. Further, the Selectivity index in assay [2] was found to be 1000. Further, the CC50 (commonly the concentration at which the toxic effect on the cells reaches its halfway point) in the assay on MT4 [3] is 123 µM.
In the case of `Cc1cn([C@@H]2O[C@H](CO[Si](C)(C)C(C)(C)C)C3(OS(=O)(=O)C=C3N)[C@H]2O[Si](C)(C)C(C)(C)C)c(=O)[nH]c1=O` (some centres undefined), a half-maximal effect in the assay with MT4 [1] (EC50) was put at 0.06 µM. In the assay with MT4 [3], this compound registered a CC50 of 14 µM.
On to `C=CCn1c(=O)ccn([C@@H]2O[C@H](CO[Si](C)(C)C(C)(C)C)[C@@]3(OS(=O)(=O)C=C3N)[C@H]2O[Si](C)(C)C(C)(C)C)c1=O`, for which the EC50 in the assay with MT4 [1] was 0.615 µM. In assay [2], the Selectivity index worked out at 15. In the assay with MT4 [3], the CC50 was found to be 8.9 µM.
Taken in the same sequence, the figures for `Cc1cn([C@@H]2O[C@H](CO[Si](C)(C)C(C)(C)C)[C@@]3(OS(=O)(=O)C=C3N)[C@H]2O[Si](C)(C)C(C)(C)C)c(=O)nc1N` were 0.127 µM, 246 and 31 µM.
The compound `CC(C)=CCN1Cc2cccc3[nH]c(=S)n(c23)C[C@@H]1C` yielded an EC50 in the assay on MT4 [1] of 0.076 µM. Besides, the Selectivity index in assay [2] is over 1050. In the assay with MT4 [3], this compound showed a CC50 of over 80 µM.
In the case of `Cc1cn([C@@H]2O[C@H](COC(=O)c3ccccc3)[C@@]3(OS(=O)(=O)C=C3N)[C@H]2O[Si](C)(C)C(C)(C)C)c(=O)[nH]c1=O`, in the assay with MT4 [1], the EC50 is over 15 µM. In assay [2], the Selectivity index was under 2.5. This compound registered a CC50 with MT4 [3] of 36 µM.
As to `Cc1cn([C@@H]2O[C@H](CO[Si](C)(C)C(C)(C)C)[C@@]3(OS(=O)(=O)C=C3N)[C@H]2O[Si](C)(C)C(C)(C)C)c(=O)n(C)c1=O`, a half-maximal response with MT4 [1] (EC50) required 0.059 µM. Further, the Selectivity index in assay [2] came to 4090. This compound also returned a CC50 in the assay with MT4 [3] of 240 µM.
Taken in the same sequence, the figures for `CC(C)=CCn1c(=O)c(C)cn([C@@H]2O[C@H](CO[Si](C)(C)C(C)(C)C)[C@@]3(OS(=O)(=O)C=C3N)[C@H]2O[Si](C)(C)C(C)(C)C)c1=O` were 0.377 µM, 183 and 69 µM.
Consider `CC(C)(C)[Si](C)(C)OC[C@H]1O[C@@H](n2ccc(N)nc2=O)[C@H](O[Si](C)(C)C(C)(C)C)[C@]12OS(=O)(=O)C=C2N`, for which the EC50 in the assay with MT4 [1] was 1 µM. In addition, the Selectivity index in assay [2] is over 360. The compound also gave a CC50 in the assay with MT4 [3] of over 360 µM.
In turn, `Cc1cn([C@@H]2O[C@H](CO)[C@@]3(OS(=O)(=O)C=C3N)[C@H]2O[Si](C)(C)C(C)(C)C)c(=O)[nH]c1=O` gave an EC50 in the assay on MT4 [1] of over 80 µM. The Selectivity index in assay [2] is under 2.5. This compound returned a CC50 in the assay with MT4 [3] of 229 µM.
In the case of `CC(=O)O[C@H]1[C@H](n2cc(C)c(=O)[nH]c2=O)O[C@H](COC(=O)c2ccccc2)[C@@]12OS(=O)(=O)C=C2N`, the EC50 in the assay with MT4 [1] is over 200 µM. This compound had a CC50 in the assay on MT4 [3] of over 200 µM.
In the assay on MT4 [1], `Cc1ccnc2c1NC(=O)c1cccnc1N2C1CC1` [NEVIRAPINE] returned an EC50 of 0.128 µM. In addition, in assay [2], the Selectivity index was over 625. In the assay with MT4 [3], this compound returned a CC50 of over 80 µM.
Taken in the same sequence, the figures for `CC(C)(C)[Si](C)(C)OC[C@H]1O[C@@H](n2ccc(=O)[nH]c2=O)[C@H](O[Si](C)(C)C(C)(C)C)C12OS(=O)(=O)C=C2N` (some centres undefined) were 0.206 µM, 73 and 15 µM.
